Assay [1] concerns the target T1, Alpha-1D adrenergic receptor (Rattus norvegicus) (UniProt P23944).
T1 sequence (whole entry): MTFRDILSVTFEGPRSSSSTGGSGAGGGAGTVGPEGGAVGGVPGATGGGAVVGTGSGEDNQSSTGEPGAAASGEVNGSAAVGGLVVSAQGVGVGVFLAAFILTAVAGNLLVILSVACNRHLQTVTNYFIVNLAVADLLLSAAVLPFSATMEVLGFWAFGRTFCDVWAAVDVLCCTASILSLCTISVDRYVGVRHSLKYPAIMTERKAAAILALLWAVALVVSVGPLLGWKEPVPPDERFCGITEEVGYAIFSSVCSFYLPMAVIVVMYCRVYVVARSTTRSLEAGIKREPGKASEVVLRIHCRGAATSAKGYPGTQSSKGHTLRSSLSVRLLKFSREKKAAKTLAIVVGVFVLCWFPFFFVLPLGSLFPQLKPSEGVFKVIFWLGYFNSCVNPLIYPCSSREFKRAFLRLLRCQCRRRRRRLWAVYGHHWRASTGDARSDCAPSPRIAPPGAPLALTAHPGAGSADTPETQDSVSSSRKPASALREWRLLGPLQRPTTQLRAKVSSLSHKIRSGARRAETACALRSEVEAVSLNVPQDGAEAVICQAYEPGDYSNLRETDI
Briefly: Antagonistic activity at ADRA1D in rat thoracic aorta. It is filed as functional, tissue-based. In short, it runs like this:
(§1)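 Antagonism in isolated rat tissues: prostatic vas deferens (α1A), spleen (α1B), thoracic aorta (α1D). Each compound tested at a single concentration, and each concentration was investigated at least four times. pKb was calculated by the van Rossum method. pA2 was derived from Arunlakshana–Schild plots. WB4101 was used as the standard.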

The species named for the next assay is Rattus norvegicus. Put plainly: Selectivity for ADRA1D over ADRA1B. The procedure, abridged: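 Subtype selectivity is the antilog of the difference between the pKb values at α1A, α1B and α1D, measured in isolated rat prostatic vas deferens, spleen and thoracic aorta.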
The target in assay [2] is T2, Alpha-1B adrenergic receptor (Rattus norvegicus) (UniProt P15823).
T2 sequence (whole entry): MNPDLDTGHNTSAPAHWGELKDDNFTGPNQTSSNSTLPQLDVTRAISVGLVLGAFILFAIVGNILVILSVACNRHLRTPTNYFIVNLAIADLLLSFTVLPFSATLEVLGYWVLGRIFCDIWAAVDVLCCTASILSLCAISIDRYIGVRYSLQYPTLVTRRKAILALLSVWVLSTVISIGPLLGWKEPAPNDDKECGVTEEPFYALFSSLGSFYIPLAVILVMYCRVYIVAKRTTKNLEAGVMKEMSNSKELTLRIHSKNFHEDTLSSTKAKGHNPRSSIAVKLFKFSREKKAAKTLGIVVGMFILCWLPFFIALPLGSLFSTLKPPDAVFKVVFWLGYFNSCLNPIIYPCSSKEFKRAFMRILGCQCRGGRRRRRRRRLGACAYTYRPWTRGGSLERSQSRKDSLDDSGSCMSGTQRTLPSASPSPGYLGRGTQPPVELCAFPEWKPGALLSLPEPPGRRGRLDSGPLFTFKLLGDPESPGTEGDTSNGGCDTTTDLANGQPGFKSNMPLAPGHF
Briefly: Antagonistic activity at ADRA1B in rat spleen. It is filed as functional, tissue-based. In short, it runs like this:
as §1

A word on the pKb: it is −log10 of the Kb, conventionally taken in molar units. A low value points to a high Kb. As for `Cc1ccc(-c2cc3[nH]c(=O)n(CCN4CCN(c5ccccc5Cl)CC4)c(=O)c3[nH]2)cc1`, the pKb in assay [1] is 6.44; in assay [2], 6.37. Moreover, in the assay filed under Rattus norvegicus, the Ratio pKb turned out to be 1.
For `Cc1ccc(-c2cc3c(=O)n(CCN4CCN(c5ccccc5Cl)CC4)c(=O)[nH]c3[nH]2)cc1`, in that order: 7.78, 7.5 and 2.
Taken in the same sequence, the figures for `O=c1[nH]c2[nH]c(-c3ccc(Cl)cc3)cc2c(=O)n1CCN1CCN(c2ccccc2Cl)CC1` were 7.66, 6.64 and 10.
Taken in the same sequence, the figures for `COc1ccc(-c2cc3c(=O)n(CCN4CCN(c5ccccc5Cl)CC4)c(=O)[nH]c3[nH]2)cc1` were 7.69, 8.03 and 0.5.

The values above are taken from ChEMBL document CHEMBL1148546, “3-Arylpiperazinylethyl-1H-pyrrolo[2,3-d]pyrimidine-2,4(3H,7H)-dione derivatives as novel, high-affinity and selective alpha(1)-adrenoceptor ligands” (Bioorg Med Chem Lett, 2006).
